High-throughput results: PubChem BioAssay, The Scripps Research Institute Molecular Screening Center
CHO parental Ca: ATP-evoked calcium signal inhibitors, parental CHO, primary screen, counter-screen for OX1R antagonist project, cell-based, fluorescence, Fluo-8 calcium dye; AID 463079, 2010; inhibition, % at 5.6 µM; parental CHO-K1, ATP-induced calcium, Fluo-8 fluorescence; actives 0.63% (n = 330,000);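 active = inhibition above that plate's mean sample inhibition plus 3 SD, cut at about 26% in these data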;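 note: 0% = ATP-challenged DMSO wells and 100% = DMSO wells without ATP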
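Test system: untransfected parental CHO cell line; also added: ATP stimulus; dosing: 5.6 µM, single dose; signal: calcium-sensitive Fluo-8 fluorescence; measure: percent inhibition of ATP-evoked calcium rise, normalized to controls; benchmarks: low control ATP plus DMSO, high control DMSO only; replication: one well per compound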
TAAR1 antagonist: human TAAR1 antagonists, primary screen, Fluo-8 calcium fluorescence, CHO RD-HGA16 cells | Trace amine-associated receptor 1 (Homo sapiens), Q96RJ0 | antagonist | inhibition, % at 3 µM | actives 1.5% (n = 360,000) | AID 624466, 2012;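 active = inhibition above a per-plate cutoff, the mean inhibition of test compounds on that plate plus 3 SD, cut at about 49% in these data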;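 note: 0% = DMSO plus EC80 beta-PEA response and 100% = DMSO alone without agonist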
Target sequence (Q96RJ0 whole entry, looked up): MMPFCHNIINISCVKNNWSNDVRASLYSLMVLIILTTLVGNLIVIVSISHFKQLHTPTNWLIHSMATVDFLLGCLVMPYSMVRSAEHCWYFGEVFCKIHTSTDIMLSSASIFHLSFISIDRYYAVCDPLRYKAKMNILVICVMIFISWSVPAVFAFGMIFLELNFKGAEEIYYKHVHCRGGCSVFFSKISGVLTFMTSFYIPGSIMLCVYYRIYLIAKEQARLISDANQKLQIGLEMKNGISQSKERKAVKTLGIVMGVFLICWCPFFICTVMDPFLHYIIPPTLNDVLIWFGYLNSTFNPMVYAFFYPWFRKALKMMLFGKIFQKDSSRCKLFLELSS
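Assay system: RD-HGA16 CHO cells with stable hTAAR1 and Gα16 / Reagent: EC80 β-phenethylamine stimulus / Doses: 3 µM, single point / Timing: dye loading 75 min at 37 °C, then 30 min room temperature / Measured by: Fluo-8 intracellular calcium dye fluorescence, real-time kinetic reads / Controls: vehicle wells and EC80 agonist wells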
OX1R antag-1: OX1R (HCRTR1) antagonists, primary screen, fluorescence, CHO/OX1R cells, Fluo-8 calcium, orexin A; Orexin/Hypocretin receptor type 1 (Homo sapiens), O43613; Fluo-8 calcium fluorescence; inhibition, % at 5 µM; actives 0.43% (n = 330,000);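 active = inhibition above its plate's threshold, mean inhibition of all tested compounds on the plate plus 3 SD, cut at about 37% in these data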;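 note: 0% = orexin A challenge wells and 100% = SB-334867-A antagonist wells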
OX1R antag-2: antagonists of human orexin 1 receptor (OX1R); Orexin/Hypocretin receptor type 1 (Homo sapiens), O43613; inhibition, % at 6.6 µM; OX1R-expressing cells, FRET antagonist read-out; actives 1.8% (n = 330,000); in the data active = inhibition mostly above about 38%, no sharp cut-off; inactive = mostly below about 40%;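 note: 0% = agonist challenge alone and 100% = reference antagonist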
GPR7 antag: GPR7 receptor antagonists, primary screen, cell-based, fluorescence, single concentration; Neuropeptides B/W receptor type 1 (Homo sapiens), P48145; GPR7-expressing cells, fluorescence antagonist assay; inhibition, % at 4.4 µM; actives 1.1% (n = 290,000); AID 1861, 2009; in the data active = inhibition above about 16%, passing the limit was not always enough;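 note: cells stimulated with the agonist NPW; 0% = agonist with vehicle and 100% = vehicle without agonist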
Target sequence (P48145 whole entry, looked up): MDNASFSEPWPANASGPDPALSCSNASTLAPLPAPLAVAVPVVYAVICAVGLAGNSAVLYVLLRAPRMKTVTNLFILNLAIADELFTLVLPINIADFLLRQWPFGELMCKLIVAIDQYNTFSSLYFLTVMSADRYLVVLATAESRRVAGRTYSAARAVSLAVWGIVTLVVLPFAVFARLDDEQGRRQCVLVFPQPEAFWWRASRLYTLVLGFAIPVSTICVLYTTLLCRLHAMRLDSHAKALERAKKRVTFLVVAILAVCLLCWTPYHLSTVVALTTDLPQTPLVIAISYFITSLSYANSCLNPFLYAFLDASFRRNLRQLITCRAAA
TAAR1 agonist: human TAAR1 agonists, primary screen, Fluo-8 calcium fluorescence, CHO RD-HGA16 cells | Trace amine-associated receptor 1 (Homo sapiens), Q96RJ0 | vehicle wells 0%, saturating PEA agonist 100% | activation, % at 3 µM | actives 0.99% (n = 360,000);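 active = activation above the mean activation of all test compounds in the run plus 3 SD, cut at about 38% in these data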
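System: CHO RD-HGA16 cells carrying human TAAR1 plus Gα16; Incubation: 17-24 h seeding, 75 min 37 °C dye, 30 min RT; Measured by: Fluo-8 fluorescence, 5 s baseline then 140 s kinetic read; Control set: DMSO and PEA EC100; Replication: single well for each compound.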
* = called active by the depositor; nt = no result given. A selection: hits, their analogues and other compounds. The true share with any hit is near 4.6%.

SMILES | CHO parental Ca | TAAR1 antagonist | OX1R antag-1 | OX1R antag-2 | GPR7 antag | TAAR1 agonist
COC(=O)c1cn(NC(=O)Cc2cccc(OC)c2)c(=O)c2ccccc12 | -23.0 | -7.6 | -21.0 | 72.3* | 1.5 | 1.0
COc1ccc(-c2nc3ccccc3n(CC(C)C)c2=O)cc1 | nt | -14.7 | nt | nt | nt | 6.9
COc1ccc(C(=O)CSc2nnc(NC(=O)C3CC(=O)N(c4ccccc4C)C3)s2)cc1 (stereo unspecified) | -4.1 | 52.8* | -11.6 | 3.6 | -4.2 | 8.6
O=C(CCN=C1NS(=O)(=O)c2ccccc21)OCc1nnc(-c2ccc([N+](=O)[O-])cc2)o1 | -8.9 | -9.6 | 12.0 | 63.1* | nt | 0.3
COC(=O)c1c(NC(=O)c2ccc([N+](=O)[O-])o2)sc2c1CCN(C(C)C)C2 | -11.5 | -8.1 | -19.1 | 65.0* | -7.3 | -0.5
CC(OC(=O)c1ccc([N+](=O)[O-])o1)C(=O)Nc1nc(-c2ccc(F)c(F)c2)cs1 (stereo unspecified) | nt | 58.6* | nt | nt | nt | 6.0
CN(C)C=NC(=O)c1ccc([N+](=O)[O-])c(CS(=O)(=O)c2ccc(Cl)cc2)c1 | -9.4 | -4.9 | -9.1 | 71.7* | -2.1 | 10.6
O=C(NCc1ccc(F)c(F)c1)c1cccc2c(-c3cccnc3)coc12 | nt | 43.8 | nt | nt | nt | 6.8
CCOc1cccc2c1OC1(C)CC2NC(=O)N1c1cccc(Cl)c1 (stereo unspecified) | -3.5 | 15.4 | -8.3 | 43.7* | -9.3 | 11.6
COc1ccc(CC(=O)Nc2cccc(-c3nnc(-c4cccc(C)c4)o3)c2)cc1OC | 94.3* | 78.4* | 88.6* | 110.2* | -8.5 | 22.4
C[C@@H]1CN([C@@H](C)CO)C(=O)CCCn2cc(nn2)CO[C@H]1CN(C)S(C)(=O)=O | nt | 16.2 | nt | nt | nt | 2.2
COc1ccc(NC(=O)CS(=O)(=O)Cc2ccccc2)c([N+](=O)[O-])c1 | -18.2 | -3.6 | -27.0 | 50.5* | -4.8 | 0.1
COc1ccc(-n2nc(C(=O)NCC(=O)NCCCN3CC(C)CC(C)C3)c3ccccc3c2=O)cc1Cl (stereo unspecified) | -28.8 | -17.9 | -31.8 | 11.8 | 1.2 | -0.2
COc1ccccc1CCNC(=O)C(=O)NCC1OCCCN1S(=O)(=O)c1cc(C)ccc1C (stereo unspecified) | -24.5 | 4.9 | 10.9 | 65.5* | -6.4 | 5.8
COC(=O)C(Cc1ccc(OC(=O)c2ccccc2C)cc1)N1Cc2ccccc2C1=O (stereo unspecified) | 28.8 | 52.4* | -4.9 | 41.0 | 2.2 | 15.1
COc1ccc(NC(=O)C(c2ccc(C#N)cc2)n2c(=O)c(-c3ccco3)nc3ccccc32)cc1 (stereo unspecified) | nt | 8.1 | nt | nt | nt | -0.1
Cc1nnc(C)n1N1C(=O)c2cccc3cccc(c23)C1=O | -4.0 | -13.6 | -6.8 | 18.6 | -0.2 | 7.0
COC(=O)[C@]12CCCCC=C1N(Cc1ccc3c(c1)OCO3)C(=O)[C@H](CC(=O)NCCC(C)C)C2 | nt | 45.4 | nt | nt | nt | 17.0
COC(=O)Cn1c(=NC(=O)c2cc(-c3cccs3)nc3ccccc23)sc2cc(S(N)(=O)=O)ccc21 | 35.5* | 30.1 | 20.2 | 12.1 | 13.5 | 4.2
CN(C)CC(CCC(CN(C)C)C(=O)c1ccccc1)C(=O)c1ccccc1 (stereo unspecified) | nt | nt | nt | nt | 37.9* | nt
COc1ccc2[nH]c3c(N4CCC(O)(c5cccc(C(F)(F)F)c5)CC4)ncnc3c2c1 | -5.6 | 51.2* | -13.7 | 12.9 | -1.2 | 14.1
COC(=O)[C@]12C[C@H](CC(=O)NCCc3ccccc3OC)C(=O)N(Cc3ccccc3)C1=C[C@H](C1CCCC1)O[C@@H]2C | nt | -15.6 | nt | nt | nt | 0.5
Cc1ccc(C(=O)Nc2ccsc2C(=O)O)cc1 | -10.2 | 1.6 | 1.1 | 13.8 | 4.8 | 2.9
C=CC[C@@H](CC(=O)N[C@@H](CO)Cc1ccccc1)C(=O)N[C@H](COC(=O)[C@H](CC=C)CC(=O)OC(C)(C)C)Cc1c[nH]c2ccccc12 | 2.3 | 51.9* | 47.1 | 9.8 | nt | 12.8
Oc1c(Br)cc(Br)c2cccnc12 | nt | 12.7 | nt | nt | nt | -1.7
SMILES | CHO parental Ca | TAAR1 antagonist | OX1R antag-1 | OX1R antag-2 | GPR7 antag | TAAR1 agonist
CCOC(=O)C1=CC[C@@H](c2ccccc2)N(S(=O)(=O)c2ccc(C)cc2)[C@H]1/C=C/c1ccccc1 | nt | -4.3 | nt | nt | nt | 3.4
CCCOc1ccc(F)cc1-c1cc(C(=O)NCc2cccc(Cl)c2)[nH]n1 | nt | 47.9 | nt | nt | nt | 0.1
Cc1ccc(CN2CCCN(Cc3ccc(F)cc3Cl)S2(=O)=O)cc1 | 46.9* | 3.4 | -5.2 | -1.6 | 0.0 | 2.3
CCOC(=O)c1cnc(-n2nc(C)cc2C)nc1NC | -3.9 | -3.5 | -10.5 | 7.1 | -10.5 | 18.1
N#C/C(=C/c1ccc(N2CCOCC2)o1)C(=O)Nc1ccccc1 | nt | 33.6 | nt | nt | 11.4 | 56.1*
Cc1ccc(C)c(NC(=O)CCN2CCN(c3ccccc3F)CC2)c1 | -19.8 | -8.8 | -23.8 | 3.0 | -9.4 | -0.2
CC1=C(C(=O)N2CCCCCC2)CC(CC(=O)NCCc2ccccn2)C(=O)N1Cc1ccc(F)cc1 (stereo unspecified) | nt | -0.9 | nt | nt | nt | 23.6
CCCCCCCCN1C(=O)[C@@H](CC(=O)NCCCCc2ccccc2)C[C@@]2(C(=O)OC)C1=C[C@H](C1CCCC1)O[C@@H]2C | nt | -17.8 | nt | nt | nt | 6.2
COc1cccc(NC(=O)CSc2nc3ccccc3n2C)c1 | -18.1 | 6.4 | -19.2 | 57.4* | 6.2 | 3.5
Cc1cscc1-c1ccc(C(=O)Nc2c(C)cccc2C)o1 | nt | -29.4 | nt | nt | nt | -2.0
Clc1ccc(CON/C=N/c2ncnc3sccc23)c(Cl)c1 | 23.3 | 24.2 | -9.3 | 45.4* | -13.2 | 6.4
Cc1csc(NC(=O)CCc2nc3ccccc3s2)n1 | -29.7 | -7.6 | -16.1 | 29.8 | -14.8 | 2.7
Cc1ccc(NC(=O)COC(=O)C2=COCCO2)c([N+](=O)[O-])c1 | 0.6 | -26.3 | -9.9 | 17.1 | 1.4 | 4.1
O=C(NCc1ccc(F)cc1)C(=O)NCC1CCCN1S(=O)(=O)c1ccccc1 (stereo unspecified) | -19.1 | -5.7 | -36.5 | 18.2 | nt | -0.7
